Compounds with a hit are over-represented: about 1.6% of the library has one in this group of screens.
ADAM17 inh: ADAM17 inhibition, QFRET primary screen; P78536; recombinant ADAM17, EDANS/DABCYL FRET peptide cleavage; inhibition, % at 6.95 µM; actives 0.83% (n = 370,000); AID 720648;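 active = inhibition above the mean of compounds lying between control limits plus 3 SD, set per campaign, cut at about 8.5% in these data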
MT1-MMP act inh: inhibitors of human MT1-MMP activation. HT1080 RFP-PRO-GFP cells, GFP/RFP ratio fluorescence, overnight; percent of plate control window, DMSO zero. actives 0.061% (n = 360,000). P50281. GFP/RFP ratio change, % at 20 µM;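 active = GFP/RFP ratio change of at least 30% with cell ATP level not reduced by more than half and red fluorescence within 50% of control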
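Assay system – RFP-PRO-GFP reporter HT1080 cells · Compound dosing – single dose of 20 µM compound, 1% DMSO final · Incubation – overnight compound exposure at 37 °C · Measure – GFP/RFP fluorescence ratio · Benchmarks – DMSO wells and RFP-L50D-GFP cells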
Tn6 DDE FP: disrupts Tn6 cyclic peptide binding to fibrin D-Dimer-E complex. P02675. Fibrin DD(E) TRITC-Tn6 fluorescence polarization displacement. inhibition, % at 8.3 µM. actives 0.21% (n = 370,000). AID 720509;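 active = inhibition above a per-campaign cutoff: mean of compounds within control limits plus 3 SD, cut at about 15% in these data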
Tn7 DDE FP: disrupts Tn7 cyclic peptide binding to fibrin D-Dimer-E complex; FP displacement of FITC-Tn7 peptide from fibrin DD(E); 0% = median of compound wells per plate; actives 0.13% (n = 370,000); inhibition, % at 8.3 µM;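 active = inhibition above the mean of compounds falling within the control limits plus 3 SD of them, cut at about 14% in these data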
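Measure: % inhibition scaled between sample-field median and high-control FP; Test system: human fibrin DD(E); Quantity: 2 µM final DD(E) protein; Doses: one dose, 8.3 µM nominal; Schedule: compound with protein 10 min, then 3 h after probe, room temperature; Detection: fluorescence polarization; Medium: Tris buffer with calcium and detergent, pH 7.8.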
ADAM10 inh: inhibits human ADAM10. actives 0.62% (n = 370,000). O14672. inhibition, % at 7 µM. recombinant ADAM10, EDANS/DABCYL FRET peptide cleavage, 3 h;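 active = inhibition above a per-campaign cutoff equal to the mean of compounds falling between control-based bounds plus 3 SD, cut at about 20% in these data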
Target sequence (O14672 214-748 limits assumed): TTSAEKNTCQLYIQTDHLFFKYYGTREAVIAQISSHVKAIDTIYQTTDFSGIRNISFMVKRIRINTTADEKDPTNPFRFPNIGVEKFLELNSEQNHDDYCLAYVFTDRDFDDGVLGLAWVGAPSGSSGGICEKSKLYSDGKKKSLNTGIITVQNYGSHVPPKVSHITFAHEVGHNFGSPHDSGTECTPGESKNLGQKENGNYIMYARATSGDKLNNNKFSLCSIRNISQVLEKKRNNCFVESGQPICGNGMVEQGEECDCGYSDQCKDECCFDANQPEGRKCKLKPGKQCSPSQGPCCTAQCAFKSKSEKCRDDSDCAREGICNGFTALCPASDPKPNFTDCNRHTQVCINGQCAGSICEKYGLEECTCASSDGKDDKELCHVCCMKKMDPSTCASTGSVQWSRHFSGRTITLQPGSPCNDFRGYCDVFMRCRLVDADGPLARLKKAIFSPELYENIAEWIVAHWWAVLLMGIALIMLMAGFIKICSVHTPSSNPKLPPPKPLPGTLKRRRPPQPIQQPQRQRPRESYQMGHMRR
ADAM10 confirm: confirmation of inhibitors of human ADAM10. shares compounds with ADAM10 inh. ADAM10 QFRET peptide cleavage, EDANS fluorescence. inhibition, % at 6.95 µM. actives 1% (n = 2,100). AID 743208;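 active = inhibition above about 20% chosen separately for each screening run, limit read from the data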
ADAM17 ctr: inhibits human ADAM17 in ADAM10 exosite counter-screen; shares compounds with ADAM10 inh; ADAM17 QFRET peptide cleavage, EDANS fluorescence; inhibition, % at 6.95 µM; actives 0.5% (n = 2,100);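 active = mean triplicate inhibition above the solvent-only control wells' mean plus 3 SD, cut at about 12% in these data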
Hits are given with their value.

What do the screens show for `O=C(N[C@H](C(=O)N1CCC[C@H]1C(=O)NCCc1ccccc1Cl)C1CCCCC1)c1cccs1`?
ADAM17 inh: inactive; Tn6 DDE FP: inactive; Tn7 DDE FP: inactive; ADAM10 inh: inactive

Results for COc1ccc(NC(=O)CC2C(=O)N(c3ccc(Cl)cc3)C(=S)N2CCc2ccncc2)cc1 (configuration not stated) ?
MT1-MMP act inh: inactive

What do the screens show for `COC(=O)c1ccc(Cn2c(C)c(C(=O)NCc3ccc(Cl)c(Cl)c3)sc2=O)o1`?
ADAM17 inh: inactive; MT1-MMP act inh: inactive; Tn6 DDE FP: inactive; Tn7 DDE FP: inactive; ADAM10 inh: inactive

How did CCC1Sc2ccc(S(=O)(=O)CCC(=O)Nc3c(Cl)cc(OC)cc3OC)cc2NC1=O (configuration not stated) do in these assays?
ADAM17 inh: inactive; MT1-MMP act inh: inactive; Tn6 DDE FP: inactive; Tn7 DDE FP: inactive; ADAM10 inh: 20; ADAM10 confirm: inactive; ADAM17 ctr: inactive

Results for COC(=O)CN1C(=S)N(c2ccc(Cl)cc2)C(=O)C1CC(=O)Nc1ccc(Cl)cc1 (configuration not stated) ?
ADAM17 inh: inactive; MT1-MMP act inh: inactive; Tn6 DDE FP: inactive; Tn7 DDE FP: inactive; ADAM10 inh: 21.8; ADAM10 confirm: inactive; ADAM17 ctr: inactive

Results for CN(CCc1ccccc1)C(=O)c1cc(COc2cccc(C(F)(F)F)c2)on1 ?
ADAM17 inh: inactive; MT1-MMP act inh: inactive; Tn6 DDE FP: inactive; Tn7 DDE FP: inactive; ADAM10 inh: 21; ADAM10 confirm: inactive; ADAM17 ctr: inactive

Results for Cc1ccc(C2C(/C=C3/SC(=S)NC3=O)=C(c3cccs3)Oc3ccccc32)cc1 (configuration not stated) ?
ADAM17 inh: inactive; MT1-MMP act inh: inactive; Tn6 DDE FP: inactive; Tn7 DDE FP: inactive; ADAM10 inh: 20; ADAM10 confirm: inactive; ADAM17 ctr: inactive

What do the screens show for `Cn1nnc(NC(=O)c2ccc(C(C)(C)C)cc2)n1`?
ADAM17 inh: inactive; MT1-MMP act inh: inactive; Tn6 DDE FP: inactive; Tn7 DDE FP: inactive; ADAM10 inh: 34.5; ADAM10 confirm: inactive; ADAM17 ctr: inactive

What do the screens show for `Clc1ccc(CN2CCN(N=Cc3c4ccccc4cc4ccccc34)CC2)cc1`?
ADAM17 inh: inactive; Tn6 DDE FP: inactive; Tn7 DDE FP: inactive; ADAM10 inh: inactive

How did CCOC(=O)C1=CCN(S(=O)(=O)c2ccc(F)cc2)C1c1ccc(Cl)cc1 (configuration not stated) do in these assays?
ADAM17 inh: inactive; Tn6 DDE FP: inactive; Tn7 DDE FP: inactive; ADAM10 inh: inactive

Results for O=C1OCCN1C(=O)[C@H]1[C@H](c2ccc([N+](=O)[O-])cc2)C(c2cccc(Cl)c2)=NN1c1ccccc1 ?
ADAM17 inh: 17.2; MT1-MMP act inh: inactive; Tn6 DDE FP: inactive; Tn7 DDE FP: inactive; ADAM10 inh: 42.0; ADAM10 confirm: inactive; ADAM17 ctr: inactive

Results for CC(=O)CC[C@@H]1CC[C@]2(CCCN(C(=O)c3ccno3)C2)O1 ?
ADAM17 inh: inactive; Tn6 DDE FP: inactive; Tn7 DDE FP: inactive; ADAM10 inh: inactive

What do the screens show for `O=C(OCc1cn([C@@H]2CN(C(=O)C3CCCCC3)[C@@H](c3ccccc3)C[C@H]2O)nn1)c1ccccc1`?
ADAM17 inh: inactive; MT1-MMP act inh: inactive; Tn6 DDE FP: inactive; Tn7 DDE FP: inactive; ADAM10 inh: inactive

Results for O=C(NC1CCc2ccccc21)c1cc(-c2ccc(Cl)cc2)nc2ccccc12 (configuration not stated) ?
ADAM17 inh: inactive; Tn6 DDE FP: inactive; Tn7 DDE FP: inactive; ADAM10 inh: inactive

Results for CCCCn1c(SCc2nc(N)nc(Nc3ccccc3C)n2)nc2ccccc2c1=O ?
ADAM17 inh: inactive; MT1-MMP act inh: inactive; Tn6 DDE FP: inactive; Tn7 DDE FP: inactive; ADAM10 inh: 21.2; ADAM10 confirm: inactive; ADAM17 ctr: inactive

How did CCCCCCCOc1ccc(C2(C)NC(=O)NC2=O)cc1 (configuration not stated) do in these assays?
ADAM17 inh: inactive; MT1-MMP act inh: inactive; Tn6 DDE FP: inactive; Tn7 DDE FP: inactive; ADAM10 inh: 21.0; ADAM10 confirm: inactive; ADAM17 ctr: inactive

How did CCCN(CCC)S(=O)(=O)c1ccc(C(=O)NCc2n[nH]c(=S)n2-c2ccc(Cl)c(Cl)c2)cc1 do in these assays?
ADAM17 inh: inactive; MT1-MMP act inh: inactive; Tn6 DDE FP: inactive; Tn7 DDE FP: inactive; ADAM10 inh: 24; ADAM10 confirm: inactive; ADAM17 ctr: inactive

Results for COc1ccc(S(=O)(=O)N(CC(=O)NCc2ccncc2)Cc2ccccc2)cc1 ?
ADAM17 inh: inactive; MT1-MMP act inh: inactive; Tn6 DDE FP: inactive; Tn7 DDE FP: inactive; ADAM10 inh: inactive

What do the screens show for `O=C(Nc1cccc(Cl)c1)OCCOC(=O)Nc1cccc(Cl)c1`?
ADAM17 inh: inactive; MT1-MMP act inh: inactive; Tn6 DDE FP: inactive; Tn7 DDE FP: inactive; ADAM10 inh: 20.6; ADAM10 confirm: inactive; ADAM17 ctr: inactive

How did Cc1ccc2nc(C3CCN(S(=O)(=O)c4ccc5ccccc5c4)CC3)[nH]c2c1 do in these assays?
ADAM17 inh: inactive; MT1-MMP act inh: inactive; Tn6 DDE FP: inactive; Tn7 DDE FP: inactive; ADAM10 inh: 26.0; ADAM10 confirm: inactive; ADAM17 ctr: inactive

How did O=[N+]([O-])c1cc(Cl)c2cccnc2c1O do in these assays?
ADAM17 inh: inactive; MT1-MMP act inh: inactive; Tn6 DDE FP: inactive; Tn7 DDE FP: inactive; ADAM10 inh: inactive

How did CCCCNC(=O)OCCCN1CCC2(CCC(c3ccccc3)CC2)C1=O (configuration not stated) do in these assays?
ADAM17 inh: inactive; Tn6 DDE FP: inactive; Tn7 DDE FP: inactive; ADAM10 inh: inactive

What do the screens show for `C=CC[C@@H](CC(=O)N(CCO)Cc1ccccc1)C(=O)N[C@@H](COC(=O)[C@@H](CC=C)Cc1ccc(F)cc1)Cc1c[nH]c2ccccc12`?
ADAM17 inh: inactive; MT1-MMP act inh: inactive; Tn6 DDE FP: inactive; Tn7 DDE FP: inactive; ADAM10 inh: inactive

What do the screens show for `O=C(Nc1ccccc1)c1ccccc1Oc1ccc(C(F)(F)F)cc1[N+](=O)[O-]`?
ADAM17 inh: inactive; MT1-MMP act inh: inactive; Tn6 DDE FP: inactive; Tn7 DDE FP: inactive; ADAM10 inh: 21.4; ADAM10 confirm: inactive; ADAM17 ctr: inactive

Assay outcomes as filed in PubChem.
